According to ChEMBL document CHEMBL4020714, “Design, synthesis, and evaluation of curcumin derivatives as Nrf2 activators and cytoprotectors against oxidative death” (Eur J Med Chem, 2017):
Calls of active or inactive are those of the source. The rule behind the calls is not given here.

Key:
[1] = Stability of the compound in PBS at 40 uM at pH 7.4 at 25 degC measured for 30 mins by UV-Vis spectrophotometric analysis; format: physicochemical; conditions: buffer, pH 7.4, 0.5 h
Summary of the method: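 Compound at 40 μM in PBS (pH 7.4) at 25 °C. UV-visible absorption spectra recorded every 2 min for 30 min against blanks of solution plus DMSO.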

[2] = target: T1, Nuclear factor erythroid 2-related factor 2 (Homo sapiens) (UniProt Q16236); assay: Activation of Nrf2 in human HepG2 cells assessed as cytoprotection against t-BHP-induced oxidative cell death at 5 uM incubated for 24 hrs followed by compound removal with subsequent incubation with 900 uM of t-BHP for 6 hrs by MTT assay; format: cell-based
T1 sequence (whole entry): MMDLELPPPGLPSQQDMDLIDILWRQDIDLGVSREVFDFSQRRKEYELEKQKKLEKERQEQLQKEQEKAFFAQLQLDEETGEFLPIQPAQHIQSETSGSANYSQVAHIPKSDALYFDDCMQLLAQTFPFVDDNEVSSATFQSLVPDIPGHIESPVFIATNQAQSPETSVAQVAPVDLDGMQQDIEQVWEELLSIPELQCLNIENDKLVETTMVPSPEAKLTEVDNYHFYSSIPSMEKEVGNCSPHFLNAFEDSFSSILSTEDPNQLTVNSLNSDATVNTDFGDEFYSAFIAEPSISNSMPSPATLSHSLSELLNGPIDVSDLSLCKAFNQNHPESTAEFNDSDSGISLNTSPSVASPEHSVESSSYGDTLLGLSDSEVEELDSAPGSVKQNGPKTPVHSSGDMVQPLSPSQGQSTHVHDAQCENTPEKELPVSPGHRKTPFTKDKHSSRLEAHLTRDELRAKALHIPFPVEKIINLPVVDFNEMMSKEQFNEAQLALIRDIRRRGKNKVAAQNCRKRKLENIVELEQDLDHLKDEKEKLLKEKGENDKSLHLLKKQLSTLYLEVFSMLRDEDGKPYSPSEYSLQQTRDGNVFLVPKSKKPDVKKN
Summary of the method: (§1)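 HepG2 cells (5×10^3/well) seeded and grown 24 h in 1640 medium with 10% FBS at 37 °C and 5% CO2. Compound is added for 24 h, then removed, and cells are challenged with 900 μM t-BHP for 6 h at 37 °C. MTT (0.5 mg/mL) is added for 4 h, formazan dissolved in DMSO, and absorbance read at 570 nm. Where used, inhibitors are added 1 h before compound. Mean ± SD of three independent experiments.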

[3] = test system: HepG2; assay: Cytotoxicity against human HepG2 cells assessed as reduction in cell viability at 5 uM after 24 hrs by MTT assay; format: cell-based; conditions: hepg2, 24 h
Summary of the method: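 MTT viability in HepG2 cells (5×10^3/well) after 24 h exposure to compound at 5 μM. Formazan dissolved in DMSO and absorbance read at 570 nm. Mean ± SD of three independent experiments.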

[4] = target: T1, Nuclear factor erythroid 2-related factor 2 (Homo sapiens); assay: Activation of Nrf2 in human HepG2 cells assessed as cytoprotective activity against t-BHP-induced oxidative cell death at 20 uM incubated for 24 hrs followed by compound removal with subsequent incubation with 900 uM of t-BHP for 6 hrs by MTT assay; format: cell-based; summary of the method: as §1
[5] = target: T1, Nuclear factor erythroid 2-related factor 2 (Homo sapiens); assay: Activation of Nrf2 in human HepG2 cells assessed as increase in Nrf2 expression level at 20 uM by Western blot analysis; format: cell-based
Summary of the method: (§2)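 HepG2 cells (2×10^6/well) treated at the indicated concentrations and times. Whole-cell lysates, or nuclear and cytoplasmic fractions, are prepared and quantified by BCA. Samples are run at 40 μg/lane on 12% SDS-PAGE, transferred to nitrocellulose, probed with specific antibodies and HRP secondary (1/5000), and detected by ECL. Where used, LY294002 (15 μM), SP600125 (25 μM) or DTT (400 μM) is added 1 h before compound.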

[6] = target: T1, Nuclear factor erythroid 2-related factor 2 (Homo sapiens); assay: Activation of Nrf2 in human HepG2 cells assessed as increase in HO-1 expression level at 20 uM by Western blot analysis; format: cell-based; summary of the method: as §2
[7] = target: T1, Nuclear factor erythroid 2-related factor 2 (Homo sapiens); assay: Activation of Nrf2 in human HepG2 cells assessed as increase in GCLC expression level at 20 uM by Western blot analysis; format: cell-based; summary of the method: as §2
[8] = target: T1, Nuclear factor erythroid 2-related factor 2 (Homo sapiens); assay: Activation of Nrf2 in human HepG2 cells assessed as increase in GCLM expression level at 20 uM by Western blot analysis; format: cell-based; summary of the method: as §2
[9] = target: T1, Nuclear factor erythroid 2-related factor 2 (Homo sapiens); assay: Activation of Nrf2 in human HepG2 cells assessed as increase in Nrf2 expression level after 3 hrs by Western blot analysis; format: cell-based; summary of the method: as §2
[10] = target: T1, Nuclear factor erythroid 2-related factor 2 (Homo sapiens); assay: Activation of Nrf2 in human HepG2 cells assessed as increase in GCLC expression level after 3 hrs by Western blot analysis; format: cell-based; summary of the method: as §2
[11] = target: T1, Nuclear factor erythroid 2-related factor 2 (Homo sapiens); assay: Activation of Nrf2 in human HepG2 cells assessed as increase in GCLM expression level after 3 hrs by Western blot analysis; format: cell-based; summary of the method: as §2
[12] = target: T1, Nuclear factor erythroid 2-related factor 2 (Homo sapiens); assay: Activation of Nrf2 in human HepG2 cells assessed as increase in HO-1 expression level after 3 hrs by Western blot analysis; format: cell-based; summary of the method: as §2

Compound | Stability [1] | Activity [2] | Activity [3] | also measured
COc1ccc(/C=C/C(=O)C(C)(C)C(=O)/C=C/c2ccc(OC)c(OC)c2)cc1OC | Unstable | Active | Non-Toxic | 
COc1ccccc1/C=C/C(=O)C(C)(C)C(=O)/C=C/c1ccccc1OC |  | Active | Non-Toxic | 
COc1cc(/C=C/C(=O)C(C)(C)C(=O)/C=C/c2cc(OC)c(OC)c(OC)c2)cc(OC)c1OC |  | Active | Non-Toxic | 
COc1cc(/C=C/C(=O)C(C)(C)C(=O)/C=C/c2ccc(O)c(OC)c2)ccc1O | Stable | Active | Non-Toxic | 
COc1cccc(OC)c1/C=C/C(=O)C(C)(C)C(=O)/C=C/c1c(OC)cccc1OC |  | Active | Non-Toxic | 
CC(C)(C)c1cc(O)ccc1O |  |  |  | Activity [4]: Active; Activity [5]: Active; Activity [6]: Active; Activity [7]: Active; Activity [8]: Active
COc1cc(/C=C/C(=O)CC(=O)/C=C/c2ccc(O)c(OC)c2)ccc1O [CURCUMIN] | Unstable | Active | Non-Toxic | 
CC(C)(C(=O)CCc1ccc(O)c(O)c1)C(=O)CCc1ccc(O)c(O)c1 |  | Active | Non-Toxic | Activity [9]: inactive; Activity [10]: inactive; Activity [11]: inactive; Activity [12]: inactive
CC(C)(C(=O)/C=C/c1ccccc1O)C(=O)/C=C/c1ccccc1O |  | Active | Non-Toxic | 
COc1cccc(/C=C/C(=O)C(C)(C)C(=O)/C=C/c2cccc(OC)c2)c1 |  | Active | Non-Toxic | 
CC(C)(C(=O)/C=C/c1ccccc1C(F)(F)F)C(=O)/C=C/c1ccccc1C(F)(F)F |  | Active | Non-Toxic | 
CC(C)(C(=O)/C=C/c1ccccc1)C(=O)/C=C/c1ccccc1 | Unstable | Active | Non-Toxic | Activity [9]: inactive; Activity [10]: inactive; Activity [11]: inactive; Activity [12]: inactive
